MEKK2wt PB1 HTS = raises or lowers MEK5 binding to wildtype human MEKK2 PB1 domain; Q9Y2U5; bead flow cytometry, Alexa488-MEK5 binding to MEKK2 WT; actives lie on both sides; binding response (% of control), % at 10 µM; 1.1% of 290,000 active; in the data active = binding response below about 67% or above about 130%
MEKK2 mut-MEK5 = signal of MEK5 binding to mutant human MEKK2 PB1 domain | bead flow cytometry, Alexa488-MEK5 binding to MEKK2 mutant | percent response, % at 10 µM | 0.35% of 290,000 active; in the data active = percent response above about 24%, passing the limit was not always enough
FID counter = displaces DNA intercalator in HCV helicase counter-screen. DNA fluorescent intercalator displacement, fluorescence. inhibition, % at 7.9 µM. 0.17% of 290,000 active; in the data active = inhibition above about 37%;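 also: higher means more ethidium bromide displaced from hairpin DNA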
T cruzi repl = T. cruzi replication inhibition; inhibition, % (no concentration beside the values); 1.4% of 300,000 active; T. cruzi beta-gal in NIH3T3, luminescence, 90 h; AID 1885;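 active = mean inhibition across valid replicates above about 55%, limit read from the data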;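 also: signal also drops with host cell toxicity which is not excluded here; higher percent means less beta-gal luminescence so fewer parasites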
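Incubation – ≥90 h infection period, 3 h prior cell attachment · System – NIH/3T3 fibroblasts plus reporter T. cruzi · Doses – compound pinned at 50 nL/well, DMSO · Read-out basis – percent inhibition of parasite-derived β-gal signal · Signal – luminescent β-galactosidase signal after 60 min lysis · Also added – 5000 T. cruzi trypomastigotes/well · Medium – Low-serum DMEM with 2% FBS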
MEKK3 PB1 HTS = raises or lowers MEK5 binding to the human MEKK3 PB1 domain | Q99759 | bead-based flow cytometry, Alexa488-MEK5 binding to MEKK3; actives lie on both sides; 0 = blocked by unlabeled MEK5, 100 = vehicle | binding response (% of control), % at 10 µM | 1.4% of 290,000 active;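 active = binding response more than 3 SD above or below the average of its plate-row segment, actives on both sides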;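 also: Alexa488 bead fluorescence after subtracting the streptavidin-only scavenger bead signal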
Target sequence (Q99759 whole entry, looked up, the tested form may be a part): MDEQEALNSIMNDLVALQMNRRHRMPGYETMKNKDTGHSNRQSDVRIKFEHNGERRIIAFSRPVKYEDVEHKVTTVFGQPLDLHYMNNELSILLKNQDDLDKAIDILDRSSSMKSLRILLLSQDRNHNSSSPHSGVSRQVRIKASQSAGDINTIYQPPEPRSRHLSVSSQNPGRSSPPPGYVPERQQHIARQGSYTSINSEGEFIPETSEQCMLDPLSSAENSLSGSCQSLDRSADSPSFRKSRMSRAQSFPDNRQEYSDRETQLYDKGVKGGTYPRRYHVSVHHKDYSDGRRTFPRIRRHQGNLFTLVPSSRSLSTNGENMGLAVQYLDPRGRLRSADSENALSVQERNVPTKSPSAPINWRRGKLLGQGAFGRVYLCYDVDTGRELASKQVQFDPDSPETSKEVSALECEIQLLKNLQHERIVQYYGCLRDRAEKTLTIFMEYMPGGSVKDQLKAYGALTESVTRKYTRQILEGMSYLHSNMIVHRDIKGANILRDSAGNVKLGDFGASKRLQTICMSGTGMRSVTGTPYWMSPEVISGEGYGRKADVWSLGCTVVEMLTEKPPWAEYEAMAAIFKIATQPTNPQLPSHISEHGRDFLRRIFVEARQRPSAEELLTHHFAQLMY
NS3 helicase inh = HCV NS3 helicase inhibition | inhibition, % at 10.9 µM | 0.56% of 290,000 active | NS3 helicase DNA unwinding, Cy5 molecular beacon fluorescence | AID 1800;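 active = inhibition above the mean of all tested compounds plus 3 SD, set per campaign, cut at about 35% in these data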
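Test system: hepatitis C virus NS3 helicase domain fragment enzyme. Also added: annealed dual-labelled DNA beacon duplex, ATP-started. Timing: 60 min unwinding reaction at 25 °C after ATP addition. Technique: Cy5 fluorescence. Measure: % inhibition of unwinding.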
Large screens that a line does not name were inactive; ! = not active in a repeat; [ ] = remark or other dose. Compounds with a hit are over-represented: about 4.1% of the library has one in this group of screens.

O=C(CCn1c(=O)[nH]c2ccsc2c1=O)N1CC(=O)N(CCc2ccccc2)C(=O)C1	MEKK3 PB1 HTS 74[inhibitor]
Cc1ccc(S(=O)(=O)NC(C)C(=O)NC(C)c2cccs2)cc1 (stereo unspecified)	none
CN(CCc1ccccn1)Cc1ccc(Cl)cc1	T cruzi repl 56
CC(C)(C)OC(=O)N1CCC(c2cc(=O)n3[nH]cc(C(=O)NC4CCCC4)c3n2)CC1	none
CC(Oc1cccc(Cl)c1)C(=O)Nc1nc(-c2ccccn2)cs1 (stereo unspecified)	T cruzi repl 60.0 (no result: MEKK2wt PB1 HTS, MEKK2 mut-MEK5, FID counter, MEKK3 PB1 HTS, NS3 helicase inh)
Cc1ccc(S(=O)(=O)Nc2cccc(C(=O)NC3CCN(Cc4ccccc4)CC3)c2)cc1F	T cruzi repl 56.3 (no result: MEKK2wt PB1 HTS, MEKK2 mut-MEK5, FID counter, MEKK3 PB1 HTS, NS3 helicase inh)
CCOC(=O)Cn1nc(C(F)F)c(Br)c1C	none
COc1ccc(N2CCN(C(=O)C3CCN(C(=O)c4cccc(Cl)c4)CC3)CC2)cc1	none
Oc1c(N=NC(=S)Nc2ccccc2F)c2ccccc2n1Cc1ccc(F)cc1	T cruzi repl 67
CNC1=C(N(C(C)=O)c2ccc(Br)cc2)C(=O)c2ccccc2C1=O	T cruzi repl 70.3
CC(=O)C1=C(c2ccc(Br)cc2)C(=O)c2ccccc2C1=O	T cruzi repl 55
Cc1cccc(Nc2nc(-c3ccccn3)cs2)n1	T cruzi repl 58.7
CC(NC(=S)NCCCN1CCOCC1)C12CC3CC(CC(C3)C1)C2 (stereo unspecified)	none (no result: T cruzi repl)
COc1cccc2cc(C(=O)C3=C(O)C(=O)N(c4cc(C)on4)C3c3cccs3)oc12 (stereo unspecified)	MEKK2wt PB1 HTS -11
CCc1cccc(CN2CCC(CNC(=O)Nc3ccc(Cl)cc3)CC2)c1	T cruzi repl 57.3
COc1ccc(C(=O)NNC(=O)CCC(=O)NNC(=O)c2ccc(OC)cc2)cc1	none
COc1ccc(CN2CCOCCOCCN(Cc3ccc(OC)cc3)CCOCCOCC2)cc1	none
O=C(N1CCOCC1)N1CCN(c2ccccn2)CC1	none
O=C(Nc1c2c(nn1-c1cccc(Cl)c1)CS(=O)(=O)C2)c1ccco1	MEKK2wt PB1 HTS 42[inhibitor], MEKK3 PB1 HTS 36[inhibitor]
Cc1ccc(C(=O)N2CCN(c3ccccc3Cl)CC2)cc1[N+](=O)[O-]	none
CN(CC(=O)Nc1ccc(Cl)c(C(F)(F)F)c1)C(=O)c1ccc(N2CCOCC2)c([N+](=O)[O-])c1	none (no result: MEKK2wt PB1 HTS, MEKK2 mut-MEK5, FID counter, MEKK3 PB1 HTS, NS3 helicase inh)
O=C(c1cc2cc(F)ccc2[nH]1)N1CCN(C(=O)c2ccco2)CC1	none
N#Cc1c(N2CCN(C(=O)c3ccccc3Cl)CC2)nc(-c2ccccc2)c2c1CCCC2	T cruzi repl 57 (no result: MEKK2wt PB1 HTS, MEKK2 mut-MEK5, MEKK3 PB1 HTS)
CC(=O)NCCn1c(SCc2cc(F)ccc2F)nc2ccccc2c1=O	T cruzi repl 68
O=C(CCl)N(c1ccccc1)c1c[nH]c2ccccc12	none
Cc1ccc(NCC(=O)c2ccc(C)cc2)cc1	T cruzi repl 56
COc1ccc(NC(=O)CC(=O)Nc2ccc(OC)cc2OC)c(OC)c1	none
O=S1(=O)Nc2c(ccc3cccnc23)-c2ccccc21	T cruzi repl 72.0
CCN(c1ccccc1)S(=O)(=O)c1ccc(Cl)c(NC(=O)CN(C)C2CCN(C)CC2)c1	T cruzi repl 56
O=C(CNc1cccc([N+](=O)[O-])c1)N/N=C/c1ccc([N+](=O)[O-])o1	T cruzi repl 68
CC(=O)/C(N)=N/Nc1cccc(Cl)c1	MEKK2wt PB1 HTS 16
COc1ccc(Br)cc1C(=O)Nc1ccccc1N1CCN(C(=O)c2ccccc2)CC1	T cruzi repl 59
Cc1ccc(C(=O)N2N=C(c3ccc(Br)cc3)CC2c2ccccc2O)cc1 (stereo unspecified)	T cruzi repl 55
CCOC(=O)C1(Cc2ccccc2C(F)(F)F)CCN(C(C)CCn2cccn2)CC1 (stereo unspecified)	T cruzi repl 68
CN1C(=O)/C(=C/c2ccc(C(=O)Nc3ccc(O)cc3C(=O)O)cc2)SC1=S	FID counter 38.9
CC(=O)Nc1cc(C)c(S(C)(=O)=O)c(C)c1	none
Cc1onc(-c2ccccc2)c1-c1ccnc(N)n1	none
Cc1ccc2[nH]c(=O)c3cc(C(=O)N(C)C4CCCCC4)sc3c2c1	none
